Data: ChEMBL document CHEMBL3102846 (Eur J Med Chem, 2014)

What was measured:
[1] = Inhibition of Wnt3A/beta-catenin signaling in HEK293 cells at 5 uM after 24 hrs by firefly/renilla dual luciferase reporter gene assay relative to vehicle-treated control; format: cell-based; parameters: scale not given: the % may be the effect or the level left; settings: Homo sapiens
Procedure, shortened: (§1)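 HEK293T cells were co-transfected with TOPglow (or FOPglow) plus pCMV Renilla. At 20 h they were reseeded at 18×10^3/well and treated for 24 h with Wnt-3A conditioned medium (from L-Wnt-3A cells) plus analogs (0.01–20 µM; DMSO ≤0.1%). Firefly/Renilla dual-luciferase ratios were expressed as % of DMSO under Wnt-3A. EC50 was taken from sigmoidal concentration–response fits; three independent experiments.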

[2] = Inhibition of Wnt3A/beta-catenin signaling in HEK293 cells at 1 uM after 24 hrs by firefly/renilla dual luciferase reporter gene assay relative to vehicle-treated control; format: cell-based; parameters: scale not given: the % may be the effect or the level left; settings: Homo sapiens; procedure, shortened: as §1
[3] = Inhibition of Wnt3A/beta-catenin signaling in HEK293 cells at 20 uM after 24 hrs by firefly/renilla dual luciferase reporter gene assay relative to vehicle-treated control; format: cell-based; parameters: scale not given: the % may be the effect or the level left; settings: Homo sapiens; procedure, shortened: as §1
[4] = Inhibition of Wnt3A/beta-catenin signaling in HEK293 cells at 10 uM after 24 hrs by firefly/renilla dual luciferase reporter gene assay relative to vehicle-treated control; format: cell-based; parameters: scale not given: the % may be the effect or the level left; settings: Homo sapiens; procedure, shortened: as §1
[5] = Inhibition of Wnt3A/beta-catenin signaling in HEK293 cells after 24 hrs by firefly/renilla dual luciferase reporter gene assay relative to curcumin; format: cell-based; settings: Homo sapiens
Procedure, shortened: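 EC50s came from the HEK293T TOPglow/Renilla dual-luciferase assay with Wnt-3A conditioned medium and 24 h compound exposure (0.01–20 µM), using sigmoidal fits; three independent experiments.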

[6] = Inhibition of Wnt3A/beta-catenin signaling in HEK293 cells after 24 hrs by firefly/renilla dual luciferase reporter gene assay; format: cell-based; settings: Homo sapiens, HEK293, 24 h; procedure, shortened: as §1
HEK293T (human) = experiment: Cytotoxicity against human HEK293T cells at dual luciferase reporter gene assay EC50 after 24 hrs by MTS assay
[7] = Inhibition of Wnt3A/beta-catenin signaling-mediated Tcf4 transcriptional activity in human HEK293T cells at dual luciferase reporter gene assay EC50 after 24 hrs by FOPglow reporter gene assay; parameters: scale not given: the % may be the effect or the level left

Row | EC50 [6] [µM] | SMILES | activity [1] [%] | activity [2] [%] | activity [3] [%] | activity [4] [%] | fold change (FC) [5] | Activity (HEK293T (human)) [%] | activity [7] [%]
1 |  | O=C(/C=C(O)/C=C/c1ccc(F)c(F)c1)/C=C/c1ccc(F)c(F)c1 | 92.2 | 83.3 | 93.1 | 89.2 |  |  | 
2 | 15.9 | COc1ccc(/C=C2\CCC/C(=C\c3ccc(OC)c(OC)c3)C2=O)cc1OC | 64.3 | 97.7 | 40.8 | 62.8 | 1.3 | 62.1 | 104
3 | 11 | O=C(/C=C/c1ccccc1)c1ccccc1 [CHALCONE] | 90.6 | 102 | 18.9 | 69 | 1.9 |  | 112
4 |  | COc1ccc(/C=C/C(=O)/C=C(O)/C=C/c2ccc(OC)c(O)c2)cc1O | 110 | 99.7 | 113 | 105 |  |  | 
5 | 17.1 | COc1ccc(/C=C2\CC/C(=C\c3ccc(OC)c(OC)c3)C2=O)cc1OC | 65.9 | 88.9 | 39.2 | 55.5 | 1.2 |  | 85.2
6 |  | COc1cccc(/C=C2\CC/C(=C\c3cccc(OC)c3)C2=O)c1 | 72.7 | 92.3 | 61.3 | 72 |  |  | 
7 |  | COc1cccc(/C=C/C(=O)/C=C(O)/C=C/c2cccc(OC)c2)c1 | 107 | 97.7 | 101 | 108 |  |  | 
8 |  | O=C(/C=C/c1ccc(O)cc1)c1ccc(O)cc1 | 89.6 | 92.7 | 68.3 | 70.9 |  |  | 
9 | 2.6 | COc1cc(/C=C2\CCC/C(=C\c3ccc(O)c(OC)c3)C2=O)ccc1O [CYCLOVALONE] | 28.9 | 86.1 |  | 21.3 | 7.9 |  | 87.6
10 |  | O=C(/C=C/c1ccc(F)c(F)c1)/C=C/c1ccc(F)c(F)c1 | 100 | 103 | 111 | 110 |  |  | 
11 |  | O=C1/C(=C/c2ccccc2F)CC/C1=C\c1ccccc1F | 75.7 | 80 | 72.8 | 85.3 |  |  | 
12 |  | COc1cccc(/C=C2\CCC/C(=C\c3cccc(OC)c3)C2=O)c1 | 60.7 | 93.3 | 81.5 | 72.7 |  |  | 
13 |  | COc1cccc(/C=C/C(=O)c2cccc(OC)c2)c1 | 108 | 107 | 72.9 | 111 |  |  | 
14 | 2 | O=C1/C(=C/c2ccccc2)CCC/C1=C\c1ccccc1 [2,6-DIBENZYLIDENECYCLOHEXANONE] | 49.6 | 85.8 | 39 | 40.6 | 10.1 | 100 | 90.7
15 |  | O=C(/C=C/c1ccc(O)cc1)CC(=O)/C=C/c1ccc(O)cc1 | 77.7 | 100 | 69.1 | 72.5 |  |  | 
16 |  | COc1cccc(/C=C/C(=O)/C=C/c2cccc(OC)c2)c1 | 114 | 100 | 103 | 103 |  |  | 
17 |  | COc1cc(/C=C/C(=O)c2ccc(O)c(OC)c2)ccc1O | 115 | 112 | 69.6 | 86.9 |  |  | 

Row | EC50 [6] [µM] | SMILES | activity [1] [%] | activity [2] [%] | activity [3] [%] | activity [4] [%] | fold change (FC) [5] | Activity (HEK293T (human)) [%] | activity [7] [%]
18 |  | O=C1/C(=C/c2ccc(F)c(F)c2)CC/C1=C\c1ccc(F)c(F)c1 | 73.1 | 71 | 59.5 | 60.2 |  |  | 
19 | 8.3 | COc1ccc(/C=C/C(=O)/C=C(O)/C=C/c2ccc(OC)c(OC)c2)cc1OC | 70 | 102 |  | 46.5 | 2.5 | 41.6 | 118
20 |  | O=C1/C(=C/c2ccc(F)cc2)CC/C1=C\c1ccc(F)cc1 | 112 | 120 | 108 | 105 |  |  | 
21 |  | COc1ccc(/C=C/C(=O)c2ccc(OC)c(OC)c2)cc1OC | 86.6 | 95 | 41.6 | 60.3 |  |  | 
22 |  | O=C(/C=C(O)/C=C/c1ccccc1)/C=C/c1ccccc1 | 104 | 109 | 97.2 | 107 |  |  | 
23 | 0.9 | O=C1/C(=C/c2ccccc2F)CCC/C1=C\c1ccccc1F | 21.9 | 57.7 | 20.9 | 14.5 | 22.8 | 87 | 93
24 | 5.9 | COc1cc(/C=C2\CC/C(=C\c3ccc(O)c(OC)c3)C2=O)ccc1O | 54.1 | 91.6 | 13.3 | 37.5 | 3.5 |  | 90.8
25 |  | COc1ccc(/C=C/C(=O)/C=C/c2ccc(OC)c(OC)c2)cc1OC | 108 | 107 | 103 | 109 |  |  | 
26 |  | O=C1/C(=C/c2cccc(F)c2)CC/C1=C\c1cccc(F)c1 | 119 | 124 | 103 | 109 |  |  | 
27 |  | O=C(/C=C/c1ccccc1)/C=C/c1ccccc1 | 82.7 | 93 | 77.9 | 79.7 |  |  | 
28 |  | O=C(/C=C/c1ccc(F)c(F)c1)c1ccc(F)c(F)c1 | 112 | 117 | 59.1 | 90.2 |  |  | 
29 |  | O=C1/C(=C/c2ccc(F)cc2)CCC/C1=C\c1ccc(F)cc1 | 65.2 | 70.3 | 60.2 | 61.6 |  |  | 
30 | 3.1 | O=C1/C(=C/c2ccccc2)CC/C1=C\c1ccccc1 | 41.5 | 82.7 | 18.4 | 25.3 | 6.7 | 83.5 | 82.9
31 |  | COc1cc(/C=C/C(=O)/C=C/c2ccc(O)c(OC)c2)ccc1O | 111 | 118 | 90.4 | 110 |  |  | 
32 |  | O=C1/C(=C/c2cccc(F)c2)CCC/C1=C\c1cccc(F)c1 | 119 | 96.1 | 104 | 105 |  |  | 
33 |  | O=C1/C(=C/c2ccc(F)c(F)c2)CCC/C1=C\c1ccc(F)c(F)c1 | 126 | 94.5 | 114 | 118 |  |  | 
34 | 3.9 | COc1ccc(/C=C/C(=O)c2ccc(OC)c(O)c2)cc1O | 53.9 | 95.7 | 25.7 | 42 | 5.3 | 87.2 | 131
